Converted amounts (≈) assume the structure as drawn.
How the values were obtained:
[1] = Urinary excretion in rat after 0-4 hours of oral administration at 50 mg/kg; assay type: ADME, organism-based; set-up: dose 50 mg/kg, route oral; settings: urine
Outline: (§1)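 Fasted male Wistar rats, three per group, dosed orally at 50 mg/kg. Urine collected over 0-4, 4-8 and 8-24 h, diluted 1:100 in ultrapure water, then treated with water and 70% perchloric acid, vortexed and centrifuged. Supernatant analysed by HPLC with pH 2.8 KH2PO4/phosphoric acid mobile phase. Result given as % of administered dose excreted.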

[2] = Urinary excretion in rat after 4-8 hours of oral administration at 50 mg/kg; assay type: ADME, organism-based; set-up: dose 50 mg/kg, route oral; settings: urine; outline: as §1
[3] = Urinary excretion in rat after 8-24 hours of oral administration at 50 mg/kg; assay type: ADME, organism-based; set-up: dose 50 mg/kg, route oral; settings: urine; outline: as §1
[4] = Plasma concentration level in rat after 4 hours of oral administration at 50 mg/kg; assay type: ADME, organism-based; set-up: dose 50 mg/kg, route oral
Outline: (§2)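 Fasted male Wistar rats, three per group, single oral dose 50 mg/kg. Plasma taken at timed points, deproteinized with 70% perchloric acid, vortexed, centrifuged; supernatant analysed by HPLC, mobile-phase buffer 0.01 M KH2PO4 brought to pH 2.8 with phosphoric acid. Values as mean ± error over the group.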

[5] = Plasma concentration level in rat after 1 hour of oral administration at 50 mg/kg; assay type: ADME, organism-based; set-up: dose 50 mg/kg, route oral; outline: as §2
[6] = Plasma concentration level in rat after 15 hours of oral administration at 50 mg/kg; assay type: ADME, organism-based; set-up: dose 50 mg/kg, route oral; outline: as §2
[7] = tested on: Escherichia coli; experiment: Minimal inhibitory concentration against Escherichia coli ISF 432 strain; assay type: functional
Outline: (§3)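 Agar dilution on TSA agar; compounds added by 2-fold dilution to melted medium at 50 °C just before pouring. Organisms stored at –80 °C, diluted in peptonated water to 1–2 × 10^7 CFU, applied with multipoint inoculator. MIC = lowest concentration preventing visible growth after 24 h at 35 °C.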

[8] = tested on: Enterobacter cloacae; experiment: Minimal inhibitory concentration against Enterobacter cloacae OMNFI174 strain; assay type: functional; outline: as §3
[9] = tested on: Klebsiella pneumoniae; experiment: Minimal inhibitory concentration against Klebsiella pneumoniae ATCC 10031 strain; assay type: functional; outline: as §3
[10] = tested on: Proteus vulgaris; experiment: Minimal inhibitory concentration against Proteus vulgaris CNUR6 strain; assay type: functional; outline: as §3
[11] = tested on: Pseudomonas aeruginosa; experiment: Minimal inhibitory concentration against Pseudomonas aeruginosa ATCC 9027 strain; assay type: functional; outline: as §3
[12] = Minimal inhibitory concentration against Shigella enteritidis strain; assay type: functional; outline: as §3
[13] = tested on: Enterococcus faecalis; experiment: Minimal inhibitory concentration against Streptococcus faecalis LEP strain; assay type: functional; outline: as §3
[14] = tested on: Staphylococcus aureus; experiment: Minimal inhibitory concentration against […] aureus ATCC 6538 strain; assay type: functional; outline: as §3

Row | SMILES | dose excreted [1] [%] | dose excreted [2] [%] | dose excreted [3] [%] | concentration at 4 h [4] [ng/mL] | concentration at 1 h [5] [ng/mL] | concentration at 15 h [6] [ng/mL] | MIC [7] [µg/mL] | MIC [8] [µg/mL] | MIC [9] [µg/mL] | MIC [10] [µg/mL] | MIC [11] [µg/mL] | MIC [12] [µg/mL] | MIC [13] [µg/mL] | MIC [14] [µg/mL]
1 | CC1Cn2cc(C(=O)O)c(=O)c3cc(F)c(N4CCN(C)CC4)c(c32)S1 (stereo unspecified) | 1.5 | 2.59 | 5.17 | 7610 | 14100 | 270 | 0.25 (≈ 0.662 µM) | 4 (≈ 10.6 µM) | 0.25 (≈ 0.662 µM) | 32 (≈ 84.8 µM) | 16 (≈ 42.4 µM) | 2 (≈ 5.3 µM) | 32 (≈ 84.8 µM) | 1 (≈ 2.65 µM)
2 | CCNCC1CCN(c2c(F)cc3c(=O)c(C(=O)O)cn4c3c2SC(C)C4)C1 (stereo unspecified) |  |  |  |  |  |  | 0.25 (≈ 0.617 µM) | 8 (≈ 19.7 µM) | 0.25 (≈ 0.617 µM) | > 64 | > 64 | 8 (≈ 19.7 µM) | 16 (≈ 39.5 µM) | 4 (≈ 9.86 µM)
3 | CN1CCN(c2c(F)cc3c(=O)c(C(=O)O)cn4c3c2SC(c2ccc(F)cc2)C4)CC1 (stereo unspecified) |  |  |  |  |  |  | 8 (≈ 17.5 µM) | 32 (≈ 69.9 µM) | > 64 | > 64 | > 64 | 64 (≈ 140 µM) | 64 (≈ 140 µM) | 16 (≈ 35 µM)
4 | CC1Cn2cc(C(=O)O)c(=O)c3cc(F)c(N4CCN(S(=O)(=O)c5ccc(F)cc5)CC4)c(c32)S1 (stereo unspecified) |  |  |  |  |  |  | 2 (≈ 3.83 µM) | 8 (≈ 15.3 µM) | 1 (≈ 1.92 µM) | > 64 | > 64 | 8 (≈ 15.3 µM) | 16 (≈ 30.7 µM) | 4 (≈ 7.67 µM)
5 | O=C(O)c1cn2c3c(c(N4CCNCC4)c(F)cc3c1=O)SCC2 | 2.73 | 5.59 | 11.5 |  |  |  |  |  |  |  |  |  |  | 
6 | O=C(O)c1cn2c3c(c(Cl)c(F)cc3c1=O)SC(c1ccccc1F)C2 (stereo unspecified) |  |  |  |  |  |  | 0.5 (≈ 1.27 µM) | > 64 | 0.5 (≈ 1.27 µM) | > 64 | > 64 | > 64 | 4 (≈ 10.2 µM) | 8 (≈ 20.3 µM)
7 | CC1Cn2cc(C(=O)O)c(=O)c3cc(F)c(N4CCCC4)c(c32)S1 (stereo unspecified) |  |  |  |  |  |  | 0.25 (≈ 0.718 µM) | 16 (≈ 45.9 µM) | 2 (≈ 5.74 µM) | > 64 | > 64 | 16 (≈ 45.9 µM) | 32 (≈ 91.8 µM) | 2 (≈ 5.74 µM)
8 | O=C(O)c1cn2c3c(c(Cl)c(F)cc3c1=O)SC(c1cccc(F)c1)C2 (stereo unspecified) |  |  |  |  |  |  | 2 (≈ 5.08 µM) | > 64 | 2 (≈ 5.08 µM) | > 64 | > 64 | > 64 | 32 (≈ 81.3 µM) | 2 (≈ 5.08 µM)
9 | CC1Cn2cc(C(=O)O)c(=O)c3cc(F)c(N4CCNCC4)c(c32)S1 (stereo unspecified) | 0.37 | 1.92 | 3.12 |  |  |  | 0.25 (≈ 0.688 µM) | 16 (≈ 44 µM) | 2 (≈ 5.5 µM) | > 64 | 64 (≈ 176 µM) | 8 (≈ 22 µM) | > 64 | 8 (≈ 22 µM)
10 | CC1Cn2cc(C(=O)O)c(=O)c3cc(F)c(N4CCCNCC4)c(c32)S1 (stereo unspecified) |  |  |  |  |  |  | 4 (≈ 10.6 µM) | 8 (≈ 21.2 µM) | 1 (≈ 2.65 µM) | 64 (≈ 170 µM) | > 64 | 32 (≈ 84.8 µM) | 32 (≈ 84.8 µM) | 2 (≈ 5.3 µM)
11 | CC1Cn2cc(C(=O)O)c(=O)c3cc(F)c(Cl)c(c32)S1 (stereo unspecified) |  |  |  |  |  |  | 0.12 (≈ 0.382 µM) | 2 (≈ 6.37 µM) | 8 (≈ 25.5 µM) | > 64 | 32 (≈ 102 µM) | 4 (≈ 12.7 µM) | 32 (≈ 102 µM) | 2 (≈ 6.37 µM)
12 | CC1Cn2cc(C(=O)O)c(=O)c3cc(F)c(N4CCN(c5ccccn5)CC4)c(c32)S1 (stereo unspecified) |  |  |  |  |  |  | 1 (≈ 2.27 µM) | > 64 | 2 (≈ 4.54 µM) | > 64 | > 64 | > 64 | 2 (≈ 4.54 µM) | 0.5 (≈ 1.14 µM)
13 | CC1Cn2cc(C(=O)O)c(=O)c3cc(F)c(N4CCN(Cc5ccc(F)cc5F)CC4)c(c32)S1 (stereo unspecified) |  |  |  |  |  |  | 8 (≈ 16.3 µM) | > 64 | > 64 | > 64 | > 64 | > 64 | 64 (≈ 131 µM) | 32 (≈ 65.4 µM)
14 | O=C(O)c1cn2c3c(c(N4CCNCC4)c(F)cc3c1=O)SC(c1ccc(F)cc1)C2 (stereo unspecified) |  |  |  |  |  |  | 2 (≈ 4.51 µM) | 32 (≈ 72.2 µM) | 16 (≈ 36.1 µM) | > 64 | > 64 | 32 (≈ 72.2 µM) | 16 (≈ 36.1 µM) | 16 (≈ 36.1 µM)
15 | CC1Cn2cc(C(=O)O)c(=O)c3cc(F)c(N4CCN(Cc5cccc(F)c5)CC4)c(c32)S1 (stereo unspecified) |  |  |  |  |  |  | 16 (≈ 33.9 µM) | > 64 | > 64 | > 64 | > 64 | > 64 | > 64 | 32 (≈ 67.9 µM)
16 | CC1Cn2cc(C(=O)O)c(=O)c3cc(F)c(N4CCN(C=O)CC4)c(c32)S1 (stereo unspecified) |  |  |  |  |  |  | 0.5 (≈ 1.28 µM) | 1 (≈ 2.55 µM) | 0.5 (≈ 1.28 µM) | 64 (≈ 164 µM) | 32 (≈ 81.8 µM) | 1 (≈ 2.55 µM) | 64 (≈ 164 µM) | 16 (≈ 40.9 µM)
17 | O=C(O)c1cn2c3c(c(Cl)c(F)cc3c1=O)SC(c1ccc(F)cc1)C2 (stereo unspecified) |  |  |  |  |  |  | 0.25 (≈ 0.635 µM) | 8 (≈ 20.3 µM) | 0.25 (≈ 0.635 µM) | > 64 | > 64 | > 64 | 8 (≈ 20.3 µM) | 4 (≈ 10.2 µM)
18 | CC1Cn2cc(C(=O)O)c(=O)c3cc(F)c(-n4ccnc4)c(c32)S1 (stereo unspecified) |  |  |  |  |  |  | 0.12 (≈ 0.347 µM) | 16 (≈ 46.3 µM) | 0.25 (≈ 0.724 µM) | > 64 | 64 (≈ 185 µM) | 4 (≈ 11.6 µM) | 32 (≈ 92.7 µM) | 16 (≈ 46.3 µM)
19 | CC1Cn2cc(C(=O)O)c(=O)c3cc(F)c(N4CCN(c5ccc(F)cc5)CC4)c(c32)S1 (stereo unspecified) |  |  |  |  |  |  | 8 (≈ 17.5 µM) | > 64 | > 64 | > 64 | > 64 | > 64 | 4 (≈ 8.74 µM) | 8 (≈ 17.5 µM)
20 | CC1CN(c2c(F)cc3c(=O)c(C(=O)O)cn4c3c2SC(C)C4)CC(C)N1 (stereo unspecified) |  |  |  |  |  |  | 0.25 (≈ 0.639 µM) | 4 (≈ 10.2 µM) | 0.25 (≈ 0.639 µM) | > 64 | 32 (≈ 81.7 µM) | 4 (≈ 10.2 µM) | 64 (≈ 163 µM) | 4 (≈ 10.2 µM)
21 | CC1Cn2cc(C(=O)O)c(=O)c3cc(F)c(N4CCN(Cc5ccccc5C(F)(F)F)CC4)c(c32)S1 (stereo unspecified) |  |  |  |  |  |  | 8 (≈ 15.3 µM) | > 64 | 8 (≈ 15.3 µM) | > 64 | > 64 | > 64 | > 64 | > 64
22 | CN1CCN(c2c(F)cc3c(=O)c(C(=O)O)cn4c3c2SCC4)CC1 [RUFLOXACIN] | 2.18 | 10.5 | 15.6 | 4430 | 7740 | 410 | 0.25 (≈ 0.688 µM) | 2 (≈ 5.5 µM) | 0.12 (≈ 0.33 µM) | 4 (≈ 11 µM) | 8 (≈ 22 µM) | 2 (≈ 5.5 µM) | 16 (≈ 44 µM) | 1 (≈ 2.75 µM)

Reference: ChEMBL document CHEMBL1126958, “Quinolinecarboxylic acids. 3. Synthesis and antibacterial evaluation of 2-substituted-7-oxo-2,3-dihydro-7H-pyrido[1,2,3-de] [1,4]benzothiazine-6-carboxylic acids related to rufloxacin” (J Med Chem, 1993)
